The values below come from ChEMBL document CHEMBL4834423, “Discovery of AG-270, a First-in-Class Oral MAT2A Inhibitor for the Treatment of Tumors with Homozygous MTAP Deletion” (J Med Chem, 2021).

For data set [1], the system named is KP-4. The data set is described as follows: Anticancer activity in MTAP-null human KP-4 cells xenografted mouse model assessed as inhibition of SAM production at 100 mg/kg, po qd treated for 38 days relative to control. Type of data set: functional. As to conditions: KP-4, po, 912 h, time 38 day. The essentials:
(§1)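 Subcutaneous KP4 MTAP-null xenograft mice, 12 per arm (60 animals), dosed orally once daily on days 24−38 at 10−200 mg/kg. Tumor SAM levels and plasma compound exposure were monitored; plasma sampled up to 24 h after the last dose. Mean tumor volume and body weight change were tracked; error bars are SEM.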
For orientation: A xenograft is tissue or cells of one species grown in another, often human tumour cells in immunodeficient mice.

Data set [2] concerns KP-4. In words: Anticancer activity in MTAP-null human KP-4 cells xenografted mouse model assessed as tumor growth inhibition at 10 mg/kg, po qd treated for 38 days relative to control. Type of data set: functional. Particulars: KP-4, po, 912 h, time 38 day, read-out: TGI. An outline of the steps:
as §1

In another data set the target is Cytochrome P450 2D6 (Homo sapiens, UniProt P10635). In words: Inhibition of CYP2D6 (unknown origin) assessed as inactivation relative to control. It is filed as ADME.
Chain of Cytochrome P450 2D6 (P10635 whole entry): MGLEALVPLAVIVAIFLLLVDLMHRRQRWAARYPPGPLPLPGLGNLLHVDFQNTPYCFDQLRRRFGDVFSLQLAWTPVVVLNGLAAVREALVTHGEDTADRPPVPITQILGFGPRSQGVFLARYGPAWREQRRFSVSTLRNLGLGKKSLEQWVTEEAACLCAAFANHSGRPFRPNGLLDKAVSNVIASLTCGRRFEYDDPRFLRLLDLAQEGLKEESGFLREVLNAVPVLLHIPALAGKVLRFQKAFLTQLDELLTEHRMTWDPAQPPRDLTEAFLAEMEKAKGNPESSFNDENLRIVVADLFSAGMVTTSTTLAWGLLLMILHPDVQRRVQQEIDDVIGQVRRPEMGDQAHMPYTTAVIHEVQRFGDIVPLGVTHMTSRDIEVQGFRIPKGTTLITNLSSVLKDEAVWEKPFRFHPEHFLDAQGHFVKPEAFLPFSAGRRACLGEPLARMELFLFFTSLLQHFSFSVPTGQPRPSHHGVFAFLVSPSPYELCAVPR
For data set [3], the system named is KP-4. In words: Anticancer activity in MTAP-null human KP-4 cells xenografted mouse model assessed as tumor growth inhibition at 30 mg/kg, po qd treated for 38 days relative to control. Type of data set: functional. As to conditions: KP-4, po, 912 h, time 38 day, read-out: TGI. An outline of the steps:
as §1

A further data set deals with HCT-116. In words: cells. Particulars: Homo sapiens, HCT-116, 96 h.
The nature of data set [4]: Protein binding in human plasma assessed as unbound fraction. It is filed as ADME, cell-free.
In data set [5] the test system is KP-4. The data set is described as follows: Anticancer activity in MTAP-null human KP-4 cells xenografted mouse model assessed as inhibition of SAM production at 30 mg/kg, po qd treated for 38 days relative to control. It is filed as functional. As to conditions: KP-4, po, 912 h, time 38 day. The essentials:
as §1

Data set [6] in a line: Oral bioavailability in dog at 5 mg/kg. Type of data set: ADME, organism-based, Canis lupus familiaris. As to conditions: in vivo.
For data set [7], the target named is T1, Cytochrome P450 2C9 (Homo sapiens, UniProt P11712). In words: Inhibition of CYP2C9 (unknown origin). It is filed as ADME.
T1 sequence (P11712 whole entry): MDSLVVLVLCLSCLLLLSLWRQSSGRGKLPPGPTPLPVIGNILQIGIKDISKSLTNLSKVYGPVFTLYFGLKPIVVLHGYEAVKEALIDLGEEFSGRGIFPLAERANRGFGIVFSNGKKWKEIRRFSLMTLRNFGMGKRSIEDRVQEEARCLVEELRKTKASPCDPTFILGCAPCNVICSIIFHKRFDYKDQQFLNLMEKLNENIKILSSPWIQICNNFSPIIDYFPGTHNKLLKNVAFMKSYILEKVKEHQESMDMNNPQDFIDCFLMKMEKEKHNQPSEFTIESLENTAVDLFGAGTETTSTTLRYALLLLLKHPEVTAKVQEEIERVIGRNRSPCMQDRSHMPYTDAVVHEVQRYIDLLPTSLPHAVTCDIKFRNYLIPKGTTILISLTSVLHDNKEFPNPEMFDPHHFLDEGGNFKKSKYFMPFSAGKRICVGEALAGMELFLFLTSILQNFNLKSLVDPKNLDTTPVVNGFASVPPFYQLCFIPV
The nature of data set [8]: Oral bioavailability in rat at 5 mg/kg. Type of data set: ADME, organism-based. Particulars: in vivo.
The target of the next data set is T2, PXR (NR1I2) (Homo sapiens, UniProt O75469).
T2 sequence (O75469 whole entry): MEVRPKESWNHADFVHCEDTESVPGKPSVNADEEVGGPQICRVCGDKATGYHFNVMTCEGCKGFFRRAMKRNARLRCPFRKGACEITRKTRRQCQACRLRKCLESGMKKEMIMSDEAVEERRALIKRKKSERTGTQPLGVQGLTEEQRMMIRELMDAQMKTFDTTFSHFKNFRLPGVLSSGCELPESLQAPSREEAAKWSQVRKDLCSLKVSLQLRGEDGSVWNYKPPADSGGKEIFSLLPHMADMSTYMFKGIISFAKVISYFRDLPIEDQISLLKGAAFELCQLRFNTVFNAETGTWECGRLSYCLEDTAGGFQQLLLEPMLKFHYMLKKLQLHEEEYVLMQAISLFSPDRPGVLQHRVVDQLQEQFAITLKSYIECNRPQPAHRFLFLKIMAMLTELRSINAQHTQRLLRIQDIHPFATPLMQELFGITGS
In words: Transactivation of PXR in human HepG2 cells relative to rifampicin. It is filed as cell-based. As to conditions: read-out: Activity.

Data set [9] concerns the target T3, Cytochrome P450 2C19 (Homo sapiens, UniProt P33261). In words: Inhibition of CYP2C19 (unknown origin). Type of data set: ADME.
Data set [10] has as its target T1, Cytochrome P450 2C9. The data set is described as follows: Inhibition of CYP2C9 (unknown origin) assessed as inactivation relative to control. It is filed as ADME.
Data set [11] can be described thus: Protein binding in monkey plasma assessed as unbound fraction. It is filed as ADME, cell-free, Macaca mulatta. Particulars: rhesus monkey.
For data set [12], the target named is T3, Cytochrome P450 2C19. In words: Inhibition of CYP2C19 (unknown origin) assessed as inactivation relative to control. Type of data set: ADME.

T3 sequence (P33261 whole entry): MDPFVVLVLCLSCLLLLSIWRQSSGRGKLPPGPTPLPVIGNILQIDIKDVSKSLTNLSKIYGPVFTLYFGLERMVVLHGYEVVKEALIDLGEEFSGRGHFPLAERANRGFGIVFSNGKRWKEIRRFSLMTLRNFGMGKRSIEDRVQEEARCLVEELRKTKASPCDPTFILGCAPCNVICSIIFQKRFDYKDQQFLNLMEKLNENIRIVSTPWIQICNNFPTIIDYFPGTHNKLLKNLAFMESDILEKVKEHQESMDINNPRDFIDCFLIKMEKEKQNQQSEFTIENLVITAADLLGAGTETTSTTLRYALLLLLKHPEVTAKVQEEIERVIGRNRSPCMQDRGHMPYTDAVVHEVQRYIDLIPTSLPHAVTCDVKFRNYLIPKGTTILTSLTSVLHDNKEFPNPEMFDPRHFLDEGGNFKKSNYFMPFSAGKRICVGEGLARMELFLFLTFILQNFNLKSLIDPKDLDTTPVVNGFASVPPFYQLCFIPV

In general, IC50 refers to the midpoint of a concentration-inhibition curve. A word on the fraction unbound: it is the share of the substance not bound to proteins or other matrix. Broadly, the bioavailability is dose-corrected exposure relative to a reference, in per cent. On to `COc1ccc(-c2c(Nc3ccccn3)[nH]c3c(C4=CCCCC4)c(-c4ccccc4)nn3c2=O)cc1`, for which the inhibition in vivo at 100 mg/kg in the data set with KP-4 [1] was 63.5%. Also, in the data set on KP-4 [2], the inhibition in vivo at 10 mg/kg turned out to be 36%. Moreover, the INH on Cytochrome P450 2D6, at Cytochrome P450 2C9 [10] and on Cytochrome P450 2C19 [12] was more than 50 µM throughout. Further, the inhibition in vivo at 30 mg/kg in the data set on KP-4 [3] stood at 48%; with KP-4 [5], 44.7%. Besides, the IC50 with HCT-116 was 0.257 µM; on Cytochrome P450 2C9 [7], more than 10 µM; on Cytochrome P450 2C19 [9], more than 10 µM. Also, the fraction unbound in data set [4] was determined as 0.015; in data set [11], 0.011. The bioavailability in data set [6] stood at 48%; in data set [8], 92%. In addition, on PXR (NR1I2), the Emax came out at 22%.
